CSC inhib – blocks cancer stem cells. inhibition, % at 7.5 µM. cancer stem cell-like cells viability, luminescence. AID 2717. actives 1.1% (n = 300,000); in the data active = inhibition above about 75%; tested in HMLE shEcad cells
A1 inh – inhibitors of the anti-apoptotic protein A1, read as caspase activation. MEF A1-2A-BIM cells, Caspase-Glo 3/7 luminescence, 3 h; percent of clofoctol response, vehicle zero. caspase activation, % (test concentration not listed). actives 0.066% (n = 330,000). AID 2462;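 active = over half of replicate activation scores above 10%, or exactly half above 10 with the replicate mean above 10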
Calb FLC – affects C. albicans growth with fluconazole. C. albicans CaCi-2 (fluconazole-resistant clinical isolate) + fluconazole, Alamar Blue growth, 48 h. growth inhibition, % (test concentration not listed). actives 0.57% (n = 300,000);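 active = growth inhibition above about 58% in most replicates, limit read from the data, passing the limit was not always enough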;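 note: all wells also contain fluconazole at 8 µg/ml as a sub-toxic cotreatment; 0% = median of DMSO wells and 100% = median of geldanamycin control wells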
T cruzi inh – T. cruzi replication inhibition; actives 1.4% (n = 300,000); T. cruzi beta-gal in NIH3T3, luminescence, 90 h; inhibition, % (no concentration beside the values);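 active = mean inhibition across valid replicates above about 55%, limit read from the data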;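 note: signal also drops with host cell toxicity which is not excluded here; 0% = plate median of DMSO wells and 100% = zero luminescence signal; higher percent means less beta-gal luminescence so fewer parasites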
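Assay system: NIH/3T3 fibroblasts plus reporter T. cruzi. Amount: NIH/3T3 cells, 5,000 per well. Buffer or medium: DMEM, 2% fetal bovine serum. Doses: compound pinned at 50 nL/well, DMSO. Schedule: ≥90 h infection period, 3 h prior cell attachment. Signal: luminescent β-galactosidase signal after 60 min lysis. Read-out: parasite load inhibition, %.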
H9c2 TAG inh – reduces triacylglycerol accumulation in H9c2 cells; Nile Red lipid (TAG) fluorescence; cells loaded with 200 µM oleic acid; inhibition, % at 12.5 µM; actives 0.66% (n = 230,000);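 active = pattern-corrected inhibition of lipid staining of at least 50% with the nuclear-stain viability signal not falling by more than 50%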;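 note: 0% = DMSO wells and 100% = triacsin C control wells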
Beta cell apopt – beta cell apoptosis inhibition | INS-1E cytokine-induced death, ATP luminescence, 48 h; percent of positive-control rescue, neutral wells zero | protection from apoptosis, % (concentration not given with the values) | actives 0.8% (n = 300,000);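 active = Every replicate reaches about 75%, or at least half do and their mean reaches it too, limit read from the data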;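 note: 0% = cytokine-treated negative control wells and 100% = positive control rescue; higher means more ATP so stronger rescue from cytokine killing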
* hit, by the source's call; u = inconclusive; x = no result given. Compounds with a hit are over-represented: about 3.1% of the library has one in this group of screens.

SMILES	CSC inhib	A1 inh	Calb FLC	T cruzi inh	H9c2 TAG inh	Beta cell apopt
CCOC(=O)c1sc(NC(=O)c2cc(-c3ccccc3C)nc3ccccc23)c(C#N)c1C	89*	0	u	4	-1	39
Cc1cc(NS(C)(=O)=O)c(=O)n(Cc2c(F)cccc2Cl)c1	-5	1	-3	-3	0	3
Cc1ccc(C(=O)NCCCn2ccnc2)cc1[N+](=O)[O-]	-11	0	-5	5	-5	1
O=C(Nc1ccc(F)c(Cl)c1)NC1CC1	-7	-1	83*	-17	x	-1
N=c1sccn1CC(=O)Nc1ccc(Cl)cc1[N+](=O)[O-]	1	1	-8	0	-5	-1
CCn1c(SCC(=O)c2ccc(O)c(O)c2)nnc1-c1ccccc1OC	-5	-1	96*	-28	2	-5
CCc1ccc(-c2nc(SCC(=O)N(CC)C3CCS(=O)(=O)C3)n[nH]2)cc1 (stereo not given)	5	0	0	1	10	-9
Cc1ccc(Sc2ccc(CN3CCCC3)cc2[N+](=O)[O-])cc1	1	0	-38	88*	-1	5
Cc1ccc(C(=O)NCC(C)NC(=O)c2ccc(C)c(C)c2)cc1C (stereo not given)	x	2	2	-2	-2	x
CCCOc1ccc(C(=O)Nc2ccc(N3CCOCC3)cc2N2CCOCC2)cc1OCC	x	x	x	x	10	x
Oc1[nH]c2ccc(Br)cc2c1N=NC(=S)Nc1ccc(F)cc1	82*	4	67	59*	14	29
CCC(=O)c1ccc(OCC(=O)OCC(=O)NCCC2=CCCCC2)cc1	-3	-1	-8	-7	-10	-3
O=c1c(Cl)c(Cl)cnn1Cc1ccc(F)cc1	-23	1	4	-18	x	112*
C/C(=N\OC(=O)NC1CCCCC1)c1sc(-c2ccccc2)nc1C	50	0	-7	58*	6	11
c1ccc2c(Nc3nnc(-c4ccncc4)s3)cccc2c1	7	-2	5	57*	x	1
Cc1ccc(S(=O)(=O)NN2C(=O)/C(=C/c3cccn3C)SC2=S)cc1	-4	2	x	x	x	-1
CC(=O)c1cccc(CN2CCCC(CCC(=O)NCc3ccc(F)c(F)c3)C2)c1 (stereo not given)	-4	0	-12	76*	x	0
COC(=O)c1ccc2c(c1)C(C)(C)C(/C=C/c1ccc(OC)c(OC)c1OC)=[N+]2C	-3	0	-1	x	125	107*
O=C1[C@@H]2Cc3c([nH]c4ccccc34)C(c3cccc(Br)c3)N2C(=O)CN1C1CCN(Cc2ccccc2)CC1 (stereo not given in full)	82*	0	-3	65*	x	23
Cc1oc2c(c1C(=O)c1ccccc1)C(=O)C(=O)c1ccccc1-2	98*	0	3	19	-8	104*
CCOc1ccc(NC(=O)CC(Cc2cc(C)cc(C)c2)C(=O)O)cc1 (stereo not given)	5	0	3	-7	x	0
O=C(N/N=C/c1cccnc1)c1ccc(NC(=O)C(c2ccccc2)c2ccccc2)cc1	x	-1	-1	3	x	110*
COc1cc(C(C[N+](=O)[O-])c2c(N)n(C)c(=O)n(C)c2=O)ccc1O (stereo not given)	-2	0	2	-13	-5	3
COc1ccc(C(=O)NCCNC(=O)c2cnccn2)cc1OC	x	0	19	-9	x	1
CCOc1cc(CN2CCCC(CNC(=O)c3ccc(F)cc3)C2)ccc1OC (stereo not given)	-5	0	-5	61*	19	-7
O=C(NNC(=O)c1cccc2ccccc12)c1cccc(Cl)c1	x	x	x	x	-5	x
Cc1ccc(Cn2nc(C)c(C(=O)NCC(c3ccc(F)cc3)N3CCOCC3)c2Cl)cc1 (stereo not given)	-2	-1	x	x	-7	-1
CC(=O)OCCCNc1cc(Sc2nc3ccccc3s2)c2nonc2c1[N+](=O)[O-]	76*	u	16	69*	x	-5
Cc1c(C(=O)N2CCN(C(c3ccccc3)c3ccccc3)CC2)oc2ccccc12	36	0	x	x	11	0

Screens: PubChem, several laboratories
